Results: ChEMBL document CHEMBL4257473, “Design, synthesis and antibacterial evaluation of a polycationic calix[4]arene derivative alone and in combination with antibiotics” (Medchemcomm, 2018)
Converted amounts (≈) assume the structure as drawn.

Columns and labels:
Type in all cases: functional
Staphylococcus aureus [1] = test: Bactericidal activity against methicillin-resistant Staphylococcus aureus 15 incubated for 24 hrs followed by replating on Mueller hinton agar plates and measured after 24 hrs; settings: Staphylococcus aureus, 15, 24 h
Method in brief: (§1)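 MBC follows the broth microdilution MIC step (MHB, 5×10^5 CFU mL⁻¹, 37 °C, 24 h). 15 µL from every clear MIC well is seeded onto Mueller Hinton agar and incubated 37 °C for 24 h. MBC is the lowest concentration giving no growth. At least three replicates, and modal value reported.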

[2] = test system: Staphylococcus epidermidis; test: Antibacterial activity against methicillin-resistant Staphylococcus epidermidis 57 after 24 hrs by microbroth dilution method; settings: Staphylococcus epidermidis, 57, 24 h
Method in brief: (§2)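 Broth microdilution per NCCLS guidelines in Mueller Hinton broth, from overnight cultures. Final inoculum 5×10^5 CFU mL⁻¹. Calixarene tested at 1–1024 μg mL⁻¹, ofloxacin 0.06–2048, chloramphenicol 1–2048, tetracycline 0.03–128 μg mL⁻¹. Plates incubated 37 °C for 24 h. MIC is the lowest concentration with no visible growth. Triplicate, with growth control, and modal value reported.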

Staphylococcus aureus [3] = test: Bactericidal activity against Staphylococcus aureus ATCC 6538 incubated for 24 hrs followed by replating on Mueller hinton agar plates and measured after 24 hrs; settings: ATCC 6538, 24 h; method in brief: as §1
[4] = test system: Staphylococcus epidermidis; test: Antibacterial activity against Staphylococcus epidermidis ATCC 35984 after 24 hrs by microbroth dilution method; settings: ATCC 35984, 24 h
Method in brief: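 Broth microdilution per NCCLS guidelines in Mueller Hinton broth, overnight culture inoculated at final 5×10^5 CFU mL⁻¹. Calixarene tested at 1-1024 µg mL⁻¹. Incubation 37 °C for 24 h. MIC taken as the lowest concentration with no visible growth. Growth control included, triplicate runs, modal value reported.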

[5] = test system: Staphylococcus epidermidis; test: Bactericidal activity against Staphylococcus epidermidis ATCC 35984 incubated for 24 hrs followed by replating on Mueller hinton agar plates and measured after 24 hrs; settings: ATCC 35984, 24 h; method in brief: as §1
Pseudomonas aeruginosa [6] = test: Antibacterial activity against Pseudomonas aeruginosa isolate 1 after 24 hrs by microbroth dilution method; settings: isolate 1, 24 h; method in brief: as §2
[7] = test system: Staphylococcus epidermidis; test: Bactericidal activity against methicillin-resistant Staphylococcus epidermidis 57 incubated for 24 hrs followed by replating on Mueller hinton agar plates and measured after 24 hrs; settings: Staphylococcus epidermidis, 57, 24 h; method in brief: as §1
Staphylococcus aureus [8] = test: Antibacterial activity against methicillin-resistant Staphylococcus aureus 15 after 24 hrs by microbroth dilution method; settings: Staphylococcus aureus, 15, 24 h; method in brief: as §2
Pseudomonas aeruginosa [9] = test: Antibacterial activity against Pseudomonas aeruginosa ATCC 9027 after 24 hrs by microbroth dilution method; settings: ATCC 9027, 24 h; method in brief: as §2
Staphylococcus aureus [10] = test: Antibacterial activity against Staphylococcus aureus ATCC 6538 after 24 hrs by microbroth dilution method; settings: ATCC 6538, 24 h; method in brief: as §2
Pseudomonas aeruginosa [11] = test: Bactericidal activity against Pseudomonas aeruginosa ATCC 9027 incubated for 24 hrs followed by replating on Mueller hinton agar plates and measured after 24 hrs; settings: ATCC 9027, 24 h
Method in brief: (§3)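 MBC follows a broth microdilution MIC run (Mueller Hinton broth, 5×10^5 CFU mL⁻¹, 37 °C, 24 h). 15 µL from every clear well is seeded onto Mueller Hinton agar and incubated at 37 °C for 24 h. MBC is the lowest concentration giving no growth. At least three replicates, modal result used.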

Pseudomonas aeruginosa [12] = test: Bactericidal activity against Pseudomonas aeruginosa isolate 1 incubated for 24 hrs followed by replating on Mueller hinton agar plates and measured after 24 hrs; settings: isolate 1, 24 h; method in brief: as §3
Staphylococcus aureus [13] = test: Potency index, ratio of chloramphenicol MIC to test compound MIC for methicillin-resistant Staphylococcus aureus 15
[14] = test system: Staphylococcus epidermidis; test: Potency index, ratio of chloramphenicol MBC to test compound MBC for Staphylococcus epidermidis 57
Pseudomonas aeruginosa [15] = test: Potency index, ratio of chloramphenicol MBC to test compound MBC for Pseudomonas aeruginosa isolate 1
Staphylococcus aureus [16] = test: Potency index, ratio of chloramphenicol MBC to test compound MBC for methicillin-resistant Staphylococcus aureus 15
Pseudomonas aeruginosa [17] = test: Antibacterial activity against Pseudomonas aeruginosa isolate 1 assessed as FIC index after overnight incubation in presence of tetracycline by checkerboard assay
Method in brief: (§4)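 Checkerboard combination of the calixarene with each antibiotic, each agent at final 2 to 0.015 times its MIC, giving 64 combinations. Inoculum prepared in Mueller Hinton broth and added at final 5×10^5 CFU mL⁻¹. Plates incubated overnight at 37 °C, then FICI calculated from the combination MICs.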

Pseudomonas aeruginosa [18] = test: Antibacterial activity against Pseudomonas aeruginosa isolate 1 assessed as FIC index after overnight incubation in presence of chloramphenicol by checkerboard assay; method in brief: as §4
Pseudomonas aeruginosa [19] = test: Antibacterial activity against Pseudomonas aeruginosa isolate 1 assessed as FIC index after overnight incubation in presence of ofloxacin by checkerboard assay; method in brief: as §4
Pseudomonas aeruginosa [20] = test: Antibacterial activity against Pseudomonas aeruginosa ATCC 9027 assessed as FIC index after overnight incubation in presence of tetracycline by checkerboard assay
Method in brief: (§5)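 Checkerboard combinations of calixarene with antibiotic, each at final concentrations from 2 to 0.015 × its MIC, giving 64 combinations per plate. Inoculum prepared in MHB, final 5×10^5 CFU mL⁻¹. Incubated overnight at 37 °C. Fractional inhibitory concentration index calculated from the combination MICs.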

Staphylococcus aureus [21] = test: Antibacterial activity against methicillin-resistant Staphylococcus aureus 15 assessed as FIC index after overnight incubation in presence of tetracycline by checkerboard assay; method in brief: as §5
Staphylococcus aureus [22] = test: Antibacterial activity against Staphylococcus aureus ATCC 6538 assessed as FIC index after overnight incubation in presence of ofloxacin by checkerboard assay; method in brief: as §4
Pseudomonas aeruginosa [23] = test: Potency index, ratio of ofloxacin MBC to test compound MBC for Pseudomonas aeruginosa isolate 1
Pseudomonas aeruginosa [24] = test: Antibacterial activity against Pseudomonas aeruginosa ATCC 9027 assessed as FIC index after overnight incubation in presence of chloramphenicol by checkerboard assay; method in brief: as §4
[25] = test system: Staphylococcus epidermidis; test: Potency index, ratio of ofloxacin MBC to test compound MBC for Staphylococcus epidermidis 57
Staphylococcus aureus [26] = test: Antibacterial activity against Staphylococcus aureus ATCC 6538 assessed as FIC index after overnight incubation in presence of tetracycline by checkerboard assay; method in brief: as §4
Pseudomonas aeruginosa [27] = test: Potency index, ratio of chloramphenicol MIC to test compound MIC for Pseudomonas aeruginosa isolate 1
[28] = test system: Staphylococcus epidermidis; test: Antibacterial activity against methicillin-resistant Staphylococcus epidermidis 57 assessed as FIC index after overnight incubation in presence of ofloxacin by checkerboard assay; method in brief: as §5
[29] = test system: Staphylococcus epidermidis; test: Potency index, ratio of chloramphenicol MBC to test compound MBC for Staphylococcus epidermidis ATCC 35984
Staphylococcus aureus [30] = test: Antibacterial activity against methicillin-resistant Staphylococcus aureus 15 assessed as FIC index after overnight incubation in presence of ofloxacin by checkerboard assay; method in brief: as §5
[31] = test system: Staphylococcus epidermidis; test: Potency index, ratio of chloramphenicol MIC to test compound MIC for Staphylococcus epidermidis ATCC 35984
Staphylococcus aureus [32] = test: Antibacterial activity against Staphylococcus aureus ATCC 6538 assessed as FIC index after overnight incubation in presence of chloramphenicol by checkerboard assay; method in brief: as §4
[33] = test system: Staphylococcus epidermidis; test: Antibacterial activity against Staphylococcus epidermidis ATCC 35984 assessed as FIC index after overnight incubation in presence of ofloxacin by checkerboard assay; method in brief: as §4
[34] = test system: Staphylococcus epidermidis; test: Potency index, ratio of chloramphenicol MIC to test compound MIC for Staphylococcus epidermidis 57
[35] = test system: Staphylococcus epidermidis; test: Antibacterial activity against methicillin-resistant Staphylococcus epidermidis 57 assessed as FIC index after overnight incubation in presence of tetracycline by checkerboard assay; method in brief: as §5
[36] = test system: Staphylococcus epidermidis; test: Potency index, ratio of ofloxacin MIC to test compound MIC for Staphylococcus epidermidis 57
Pseudomonas aeruginosa [37] = test: Antibacterial activity against Pseudomonas aeruginosa ATCC 9027 assessed as FIC index after overnight incubation in presence of ofloxacin by checkerboard assay; method in brief: as §4
[38] = test system: Staphylococcus epidermidis; test: Antibacterial activity against Staphylococcus epidermidis ATCC 35984 assessed as FIC index after overnight incubation in presence of chloramphenicol by checkerboard assay; method in brief: as §5

Which MBC (Staphylococcus aureus [1]) does the source give for `O=C(N[C@H](CO)[C@H](O)c1ccc([N+](=O)[O-])cc1)C(Cl)Cl` [CHLORAMPHENICOL] here?
The MBC was 128 µg/mL (≈ 396 µM).

And the MIC [2]?
The MIC was 8 µg/mL (≈ 24.8 µM).

What about the MBC (Staphylococcus aureus [3]) of the same molecule?
The MBC was 8 µg/mL (≈ 24.8 µM).

What about the MIC [4] of the same molecule?
The MIC was 16 µg/mL (≈ 49.5 µM).

What about the MBC [5] of the same molecule?
The MBC was 128 µg/mL (≈ 396 µM).

What about the MIC (Pseudomonas aeruginosa [6]) of the same molecule?
Its MIC is 512 µg/mL (≈ 1580 µM).

What about the MBC [7] of the same molecule?
Its MBC is 256 µg/mL (≈ 792 µM).

What about the MIC (Staphylococcus aureus [8]) of the same molecule?
Its MIC is 8 µg/mL (≈ 24.8 µM).

And the MIC (Pseudomonas aeruginosa [9])?
The MIC was 64 µg/mL (≈ 198 µM).

What about the MIC (Staphylococcus aureus [10]) of the same molecule?
Its MIC is 4 µg/mL (≈ 12.4 µM).

What about the MBC (Pseudomonas aeruginosa [11]) of the same molecule?
Its MBC is 128 µg/mL (≈ 396 µM).

And the MBC (Pseudomonas aeruginosa [12])?
The MBC was 1020 µg/mL (≈ 3170 µM).

What does the source list for `CCCOc1c2cc(C[N+](C)(CCO)CCO)cc1Cc1cc(C[N+](C)(CCO)CCO)cc(c1OCCC)Cc1cc(C[N+](C)(CCO)CCO)cc(c1OCCC)Cc1cc(C[N+](C)(CCO)CCO)cc(c1OCCC)C2.[Cl-].[Cl-].[Cl-].[Cl-]`?
MBC (Staphylococcus aureus [1]): 8 µg/mL; Ratio (Staphylococcus aureus [13]): 2; Ratio [14]: 32; MIC [2]: 4 µg/mL; Ratio (Pseudomonas aeruginosa [15]): 4; Ratio (Staphylococcus aureus [16]): 16; MBC (Staphylococcus aureus [3]): 8 µg/mL; MIC [4]: 4 µg/mL; MBC [5]: 8 µg/mL; MIC (Pseudomonas aeruginosa [6]): 256 µg/mL; MBC [7]: 8 µg/mL; fractional inhibitory concentration index (FICI) (Pseudomonas aeruginosa [17]): 0.56; fractional inhibitory concentration index (FICI) (Pseudomonas aeruginosa [18]): 0.53; MIC (Staphylococcus aureus [8]): 4 µg/mL; fractional inhibitory concentration index (FICI) (Pseudomonas aeruginosa [19]): 0.62; fractional inhibitory concentration index (FICI) (Pseudomonas aeruginosa [20]): 1.06; fractional inhibitory concentration index (FICI) (Staphylococcus aureus [21]): 1.03; fractional inhibitory concentration index (FICI) (Staphylococcus aureus [22]): 1.25; Ratio (Pseudomonas aeruginosa [23]): 2; fractional inhibitory concentration index (FICI) (Pseudomonas aeruginosa [24]): 0.62; Ratio [25]: 262; fractional inhibitory concentration index (FICI) (Staphylococcus aureus [26]): 1.48; Ratio (Pseudomonas aeruginosa [27]): 2; MIC (Pseudomonas aeruginosa [9]): 128 µg/mL; MIC (Staphylococcus aureus [10]): 4 µg/mL; fractional inhibitory concentration index (FICI) [28]: 1; Ratio [29]: 16; fractional inhibitory concentration index (FICI) (Staphylococcus aureus [30]): 1; MBC (Pseudomonas aeruginosa [11]): 256 µg/mL; Ratio [31]: 4; fractional inhibitory concentration index (FICI) (Staphylococcus aureus [32]): 1.12; fractional inhibitory concentration index (FICI) [33]: 1.25; Ratio [34]: 2; fractional inhibitory concentration index (FICI) [35]: 1.03; Ratio [36]: 131; fractional inhibitory concentration index (FICI) (Pseudomonas aeruginosa [37]): 1.06; fractional inhibitory concentration index (FICI) [38]: 1.03; MBC (Pseudomonas aeruginosa [12]): 256 µg/mL

Which results are given for `CC1COc2c(N3CCN(C)CC3)c(F)cc3c(=O)c(C(=O)O)cn1c23` (stereo not drawn) [OFLOXACIN]?
MBC (Staphylococcus aureus [1]): > 2050 µg/mL; MIC [2]: 512 µg/mL (≈ 1420 µM); MBC (Staphylococcus aureus [3]): 0.5 µg/mL (≈ 1.38 µM); MIC [4]: 0.25 µg/mL (≈ 0.692 µM); MBC [5]: 0.5 µg/mL (≈ 1.38 µM); MIC (Pseudomonas aeruginosa [6]): 256 µg/mL (≈ 708 µM); MBC [7]: > 2050 µg/mL; MIC (Staphylococcus aureus [8]): 512 µg/mL (≈ 1420 µM); MIC (Staphylococcus aureus [10]): 0.25 µg/mL (≈ 0.692 µM); MBC (Pseudomonas aeruginosa [11]): 2 µg/mL (≈ 5.53 µM); MBC (Pseudomonas aeruginosa [12]): 512 µg/mL (≈ 1420 µM)

What does the source list for `CN(C)[C@@H]1C(O)=C(C(N)=O)C(=O)[C@@]2(O)C(O)=C3C(=O)c4c(O)cccc4[C@@](C)(O)[C@H]3C[C@@H]12` [TETRACYCLINE]?
MBC (Staphylococcus aureus [1]): 16 µg/mL (≈ 36 µM); MIC [2]: 1 µg/mL (≈ 2.25 µM); MBC (Staphylococcus aureus [3]): 4 µg/mL (≈ 9 µM); MIC [4]: 0.5 µg/mL (≈ 1.13 µM); MBC [5]: 8 µg/mL (≈ 18 µM); MIC (Pseudomonas aeruginosa [6]): 16 µg/mL (≈ 36 µM); MBC [7]: 16 µg/mL (≈ 36 µM); MIC (Staphylococcus aureus [8]): 1 µg/mL (≈ 2.25 µM); MIC (Pseudomonas aeruginosa [9]): 16 µg/mL (≈ 36 µM); MIC (Staphylococcus aureus [10]): 0.125 µg/mL (≈ 0.281 µM); MBC (Pseudomonas aeruginosa [11]): 32 µg/mL (≈ 72 µM); MBC (Pseudomonas aeruginosa [12]): 32 µg/mL (≈ 72 µM)
